Rows were chosen to be rich in hits. Some 2% of all compounds tested hit in one or more screens of this group.
FLuc stim CS: firefly luciferase counter-screen for stimulation assays. ATPlite luciferase biochemical, luminescence, 10 min; 0 = ATP-free wells, 1 = DMSO control. activation factor at 10 µM. 200,000 tested, under 10 active. AID 1027;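 active = luciferase activation factor, scaled between plate controls, of at least 2 with compound at 10 µM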
Target sequence (P08659 whole entry, looked up): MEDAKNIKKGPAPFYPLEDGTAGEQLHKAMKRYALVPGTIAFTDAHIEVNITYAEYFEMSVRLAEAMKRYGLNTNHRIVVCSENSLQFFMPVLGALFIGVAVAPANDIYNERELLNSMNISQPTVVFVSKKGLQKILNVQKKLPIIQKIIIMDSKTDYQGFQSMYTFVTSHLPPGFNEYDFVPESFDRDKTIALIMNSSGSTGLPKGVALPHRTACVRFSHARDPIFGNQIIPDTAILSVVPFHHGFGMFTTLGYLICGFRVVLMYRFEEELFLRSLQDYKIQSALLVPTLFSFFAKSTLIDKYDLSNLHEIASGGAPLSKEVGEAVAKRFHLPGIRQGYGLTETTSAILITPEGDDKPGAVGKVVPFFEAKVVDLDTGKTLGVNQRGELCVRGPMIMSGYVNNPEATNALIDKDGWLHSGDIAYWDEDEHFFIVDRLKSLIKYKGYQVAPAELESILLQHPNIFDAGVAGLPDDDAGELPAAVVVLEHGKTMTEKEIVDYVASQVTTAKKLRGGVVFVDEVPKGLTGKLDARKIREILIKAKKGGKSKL
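test system = cell-free luciferase reagent | medium = PBS as buffer for the ATP substrate | dosing = test compounds dosed from 2 mM stocks in 100% DMSO | incubation = 10 min at ambient temperature | detection = luminescence measurement of luciferase light output | benchmarks = low control with PBS replacing ATP, high control enzyme plus ATP without compound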
PPC-1+TRAIL kill: PPC-1 cancer cell killing with TRAIL present; cell killing (% activity), % at 4 µM or 5 µM; PPC-1 cells + TRAIL, ATPLite viability luminescence; hit rate 0.41% among 220,000;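 active = cell killing above 50% in the first pass at 4 µM, then a duplicate retest at 5 µM averaging 50% or more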;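 also: plate controls were cells with TRAIL plus DMSO for no effect and medium-only wells lacking cells for full effect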
FLuc inh counter: counter-screen for luciferase assay inhibitors: firefly luciferase inhibition | hit rate 1.5% among 200,000 | inhibition, % at 10 µM | P08659 | ATPLite firefly luciferase biochemical luminescence, 10 min;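 active = inhibition above about 50% when tested at 10 µM, limit read from the data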
C8 TRAIL sens: sensitizes caspase-8 expressing cells to TRAIL; NB7+C8 cells + TRAIL, ATPlite viability luminescence; inhibition (viability loss, TRAIL sensitization), % at 10 µM; hit rate 1% among 360,000;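 active = compounds causing at least 50% loss of cell viability in the single-dose screen, relative to plate controls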
HSP90 inh: inhibitors of HSP90 luciferase refolding in rabbit reticulocyte lysate; inhibition, % at 5.6 µM; AID 1789; hit rate 0.91% among 290,000; luciferase refolding luminescence, 3 h;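 active = inhibition above the screen-wide mean plus 3 SD, computed separately per campaign, cut at about 16% in these data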;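 also: 0% = DMSO wells and 100% = 60 µM geldanamycin wells; inhibitors lower the luminescence because luciferase stays unfolded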
* hit, by the source's call.

Results for C=CCNc1ncnc2c1ncn2C1OC(CO)C(O)C1O (stereo not drawn) ?
FLuc stim CS: 1; PPC-1+TRAIL kill: 11; FLuc inh counter: -3; C8 TRAIL sens: 57*; HSP90 inh: -2

What do the screens show for `CC(C)(C)c1ccc(/C=N/Nc2nncn2N)cc1`?
C8 TRAIL sens: -7; HSP90 inh: -3

Results for CCN1CCN(CCCNC(=O)c2ccc3c(c2)NC(=O)/C(=C\c2cccc(C)c2)S3)CC1 ?
C8 TRAIL sens: 70*; HSP90 inh: -3

Results for FC(F)(F)c1ccccc1NC(=S)Nc1cccc2cnccc12 ?
FLuc stim CS: 1; PPC-1+TRAIL kill: 42; FLuc inh counter: -4; C8 TRAIL sens: 9; HSP90 inh: 1

Results for COc1ccc(NC(=O)c2ccc3c(c2)OCCO3)cc1OC ?
C8 TRAIL sens: 52*; HSP90 inh: 2

How did CCOC(=O)[C@]12Cc3c(cc(OC)c(OC)c3OC)[C@H]1N(C1CCCCC1)C(=O)c1cc(OC)ccc12 do in these assays?
C8 TRAIL sens: 67*

Results for COc1cccc(/C=N/NC(=O)c2cc3c(OC)cccc3[nH]2)c1O ?
FLuc stim CS: 1; PPC-1+TRAIL kill: 46; FLuc inh counter: 0; C8 TRAIL sens: 53*; HSP90 inh: -2

Results for Cc1cccc(C)c1NC(=O)C1C(c2ccc3c(c2)OCO3)=Nc2ccccc2N1C(=O)c1ccccn1 (stereo not drawn) ?
C8 TRAIL sens: 17

How did COc1oc(C(=O)NC2CCCCC2)c(-c2ccc(Cl)cc2)c1S(=O)(=O)c1ccccc1 do in these assays?
C8 TRAIL sens: 89*

What do the screens show for `O=C(Nc1ccccc1C(=O)O)c1ccc(CN2C(=O)c3ccccc3C2=O)cc1`?
C8 TRAIL sens: -11; HSP90 inh: -1

Results for CCCCCC[N+](C)(C)CCSSCC[N+](C)(C)CCCCCC ?
PPC-1+TRAIL kill: 23; C8 TRAIL sens: 10; HSP90 inh: -3

What do the screens show for `Cc1cc(C(=O)Nc2nc3c(s2)CCCC3)cs1`?
FLuc stim CS: 0.3; PPC-1+TRAIL kill: -5; FLuc inh counter: 70*; C8 TRAIL sens: 58*; HSP90 inh: 7

What do the screens show for `c1ccc2[nH]c(NN=C3CCCCCC3)nc2c1`?
FLuc stim CS: 0.2; PPC-1+TRAIL kill: 20; FLuc inh counter: 82*; C8 TRAIL sens: 16; HSP90 inh: 6

What do the screens show for `CCC(C)NS(=O)(=O)c1ccc(NC(=O)c2cccs2)cc1` (stereo not drawn)?
FLuc stim CS: 1.1; PPC-1+TRAIL kill: 19; FLuc inh counter: -8; C8 TRAIL sens: -5; HSP90 inh: -3

What do the screens show for `CCN=C1NN=C(c2ccc(C)cc2)CS1`?
FLuc stim CS: 0.4; PPC-1+TRAIL kill: -7; FLuc inh counter: 64*; C8 TRAIL sens: 7; HSP90 inh: 0

Results for CN(Cc1ccccc1)C1CCNCC1 ?
C8 TRAIL sens: 1; HSP90 inh: 1

What do the screens show for `COc1ccc(-c2cn(CCO)c(-c3ccc(Cl)nc3)n2)cc1`?
C8 TRAIL sens: -4

What do the screens show for `Cc1nc(SCC(=O)Nc2nccs2)c(C#N)c(C)c1C`?
C8 TRAIL sens: 80*

What do the screens show for `Cc1ccc(C(=O)Nc2sc3c(c2C(=O)O)CCCCC3)o1`?
FLuc stim CS: 0.1; PPC-1+TRAIL kill: 34; FLuc inh counter: 86*; C8 TRAIL sens: 27; HSP90 inh: 12

What do the screens show for `CC(C)c1ccc(-n2cnn(-c3ncccc3[N+](=O)[O-])c2=O)cc1`?
FLuc stim CS: 0.5; PPC-1+TRAIL kill: 26; FLuc inh counter: 54*; C8 TRAIL sens: 23; HSP90 inh: 7

How did O=C(Nn1c(SCc2cccc([N+](=O)[O-])c2)nc2ccccc2c1=O)c1ccccc1 do in these assays?
FLuc stim CS: 1; PPC-1+TRAIL kill: 15; FLuc inh counter: 2; C8 TRAIL sens: 0; HSP90 inh: 7

How did CCn1c(COc2cccc(C)c2)nc2ccccc21 do in these assays?
FLuc stim CS: 1; PPC-1+TRAIL kill: 25; FLuc inh counter: 2; C8 TRAIL sens: 7; HSP90 inh: -2

How did COc1cccc(OCc2ccc(Cl)cc2)c1C#N do in these assays?
PPC-1+TRAIL kill: 31; C8 TRAIL sens: 59*; HSP90 inh: 1

How did CCOC(=O)COc1coc(CN2CCN(c3ccc(F)cc3)CC2)cc1=O do in these assays?
C8 TRAIL sens: -6; HSP90 inh: -2

Results for O=C(CN1C2=NCCCN2c2ccccc21)c1ccc([N+](=O)[O-])cc1 ?
FLuc stim CS: 1; PPC-1+TRAIL kill: 20; FLuc inh counter: -1; C8 TRAIL sens: -3; HSP90 inh: 3
